From ChEMBL document CHEMBL1144108, “Annocherin and (2,4)-cis- and trans-annocherinones, monotetrahydrofuran Annonaceous acetogenins with a C-7 carbonyl group from Annona cherimolia seeds” (J Nat Prod, 1999)
In brackets after ≈: the same amount, converted by molar mass.

What was measured:
[1] = Toxicity to brine shrimp larvae; assay type: organism-based; conditions: artemia salina, in vivo
MIA PaCa-2 [2] = test: Cytotoxicity against human MIA PaCa2 cells after 7 days by MTT assay; assay type: functional; conditions: MIA PaCa-2, 168 h, read-out: ED50 (the source's name)
Outline: (§1)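 Seven-day in vitro MTT cytotoxicity assay run at the Purdue Cancer Center Cell Culture Laboratory to standard protocols. Lines: A-549 lung carcinoma, MCF-7 breast carcinoma, HT-29 colon adenocarcinoma, A-498 kidney carcinoma, PC-3 prostate adenocarcinoma, MIA PaCa-2 pancreatic carcinoma. Adriamycin served as positive control.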

MCF7 = test: Cytotoxicity against human MCF7 cells after 7 days by MTT assay; assay type: functional; conditions: MCF7, 168 h, read-out: ED50 (the source's name); outline: as §1
A549 = test: Cytotoxicity against human A549 cells after 7 days by MTT assay; assay type: functional; conditions: A549, 168 h, read-out: ED50 (the source's name); outline: as §1
A498 [3] = test: Cytotoxicity against human A-498 cells after 7 days by MTT assay; assay type: functional; conditions: A498, 168 h, read-out: ED50 (the source's name); outline: as §1
MIA PaCa-2 [4] = test: Selectivity for human A498 cells over human MIA PaCa2 cells; assay type: functional
A498 [5] = test: Selectivity for human A498 cells over human HT29 cells; assay type: functional
PC-3 = test: Cytotoxicity against human PC-3 cells after 7 days by MTT assay; assay type: functional; conditions: PC-3, 168 h, read-out: ED50 (the source's name); outline: as §1
HT-29 = test: Cytotoxicity against human HT-29 cells after 7 days by MTT assay; assay type: functional; conditions: HT-29, 168 h, read-out: ED50 (the source's name); outline: as §1

SMILES	LC50 [1]	EC50 (MIA PaCa-2 [2])	EC50 (MCF7)	EC50 (A549)	EC50 (A498 [3])	Selectivity ratio (MIA PaCa-2 [4])	Selectivity ratio (A498 [5])	EC50 (PC-3)	EC50 (HT-29)
CCCCCCCCCCCC[C@H](O)[C@@H]1CC[C@@H]([C@@H](O)CCCCCCCC(O)CC[C@@H](O)CC2=C[C@H](C)OC2=O)O1 (some centres undefined)	0.0125 µg/mL (≈ 0.0209 µM)	0.001 µg/mL (≈ 0.00168 µM)	0.011 µg/mL (≈ 0.0184 µM)	1.63 µg/mL (≈ 2.73 µM)	2.96 µg/mL (≈ 4.96 µM)	1000	1000	1.32 µg/mL (≈ 2.21 µM)	0.001 µg/mL (≈ 0.00168 µM)
CCCCCCCCCCCC[C@H](O)[C@@H]1CC[C@@H]([C@@H](O)CCCCCCCC(=O)CC[C@@H](O)CC2=C[C@H](C)OC2=O)O1 [ANNOCHERIN]	0.137 µg/mL (≈ 0.23 µM)	2.88 µg/mL (≈ 4.84 µM)	0.308 µg/mL (≈ 0.518 µM)	1.67 µg/mL (≈ 2.81 µM)	0.022 µg/mL (≈ 0.037 µM)	131	161	0.862 µg/mL (≈ 1.45 µM)	3.54 µg/mL (≈ 5.95 µM)
COc1cccc2c1C(=O)c1c(O)c3c(c(O)c1C2=O)C[C@@](O)(C(=O)CO)C[C@@H]3O[C@H]1C[C@H](N)[C@H](O)[C@H](C)O1 [DOXORUBICIN]	–	0.00101 µg/mL (≈ 0.00186 µM)	0.129 µg/mL (≈ 0.237 µM)	0.0043 µg/mL (≈ 0.00791 µM)	0.0156 µg/mL (≈ 0.0287 µM)	–	–	0.0499 µg/mL (≈ 0.0918 µM)	0.0168 µg/mL (≈ 0.0309 µM)
